Experimental data as given in ChEMBL document CHEMBL1127085, “Derivatives of 2-(dipropylamino)tetralin: effect of the C8-substituent on the interaction with 5-HT1A receptors” (J Med Chem, 1993).

Legend:
[1] = target: T1, 5-hydroxytryptamine receptor 1A (Rattus norvegicus, UniProt P19327); assay: Binding affinity of 5-hydroxytryptamine 1A receptor using [3H]-8-OH-DPAT as radioligand.
T1 sequence (P19327 whole entry): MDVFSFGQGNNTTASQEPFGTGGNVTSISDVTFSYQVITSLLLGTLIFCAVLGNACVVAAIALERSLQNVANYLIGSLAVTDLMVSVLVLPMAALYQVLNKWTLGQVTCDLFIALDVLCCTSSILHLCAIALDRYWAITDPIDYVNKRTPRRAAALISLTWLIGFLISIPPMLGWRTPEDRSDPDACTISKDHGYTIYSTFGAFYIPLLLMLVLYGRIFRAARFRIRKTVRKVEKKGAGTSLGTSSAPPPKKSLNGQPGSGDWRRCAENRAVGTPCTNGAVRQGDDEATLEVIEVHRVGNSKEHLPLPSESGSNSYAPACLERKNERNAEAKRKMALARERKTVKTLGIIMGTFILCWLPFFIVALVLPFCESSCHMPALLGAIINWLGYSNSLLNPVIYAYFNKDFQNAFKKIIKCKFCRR
Procedure, shortened: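 Membranes from cortex and hippocampus of male Sprague-Dawley rats, pooled from at least six rats, preincubated with 10 µM pargyline. Assay used 2 nM [3H]-8-OH-DPAT, test compound at 1-300 nM and 5 mg/mL tissue in 50 mM Tris-HCl with 4.0 mM CaCl2 and 5.7 mM ascorbate, pH 7.5. Incubated 10 min at 37 °C, filtered on GF/B, scintillation counted.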

[2] = target: T2, 5-hydroxytryptamine receptor 1A (Rattus norvegicus) (UniProt P19327); assay: Induction of clear-cut 5-HT motor syndrome in reserpine (5 mg/Kg, sc) pretreated rats at the dose of 32 uM/Kg; type: functional, organism-based
T2 sequence (whole entry): T1 sequence (P19327 whole entry)

[3] = target: T2, 5-hydroxytryptamine receptor 1A (Rattus norvegicus); assay: Induction of clear-cut 5-HT motor syndrome in normal rats at the dose of 32 micro mol/kg; type: functional
Rattus norvegicus [4] = assay: Change in body temperature of rats upon administration after 30 minutes (p<0.01); type: functional
Procedure, shortened: (§1)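 Colonic temperature taken with an electrical thermometer probe 3.5 cm deep, before and 30 min after sc injection in saline. Change reported in °C as mean ± SEM; animal numbers as in the cage-leaving test. ANOVA with Tukey test.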

[5] = target: T2, 5-hydroxytryptamine receptor 1A (Rattus norvegicus); assay: Number of rats displaying the 5-HT syndrome or leaving the cage out of the number of rats tested; type: functional
[6] = target: T2, 5-hydroxytryptamine receptor 1A (Rattus norvegicus); assay: Induction of clear-cut 5-HT motor syndrome in reserpine (5 mg/kg, sc) pretreated rats at the dose of 32 micro mol/kg; type: functional, organism-based
Rattus norvegicus [7] = organism: Rattus norvegicus; assay: Dopamine (DA) turnover in rat corpus striatum (p<0.01); type: functional
Procedure, shortened: (§2)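 Rats given compound sc in 0.9% NaCl (screening dose typically 32 µmol/kg); decapitated about 30 min after dosing. Hippocampus and corpus striatum dissected and frozen. Perchloric acid homogenates analysed by HPLC with electrochemical detection. Turnover taken as 5-HIAA/5-HT or DOPAC/DA, expressed as percent of saline control. Means ± SEM; n = 5-7 controls, 4-6 treated. ANOVA with Tukey test.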

[8] = target: T2, 5-hydroxytryptamine receptor 1A (Rattus norvegicus); assay: 5-HT (serotonin) turnover in rat hippocampus; type: functional, tissue-based; procedure, shortened: as §2
Rattus norvegicus [9] = assay: Induction of clear-cut 5-HT motor syndrome in reserpine (5 mg/Kg, sc) pretreated rats at the dose of 10 uM/Kg; type: functional
Rattus norvegicus [10] = assay: Induction of clear-cut 5-HT motor syndrome in normal rats at the dose of 10 uM/Kg; type: functional
Rattus norvegicus [11] = assay: Change in body temperature of rats upon administration after 30 minutes; type: functional; procedure, shortened: as §1
[12] = target: T3, Dopamine receptor (Rattus norvegicus) (UniProt P25115+P19020+P30729+P18901+P61169); assay: Dopamine (DA) turnover in rat corpus striatum; type: functional, tissue-based; procedure, shortened: as §2
Rattus norvegicus [13] = assay: Induction of clear-cut 5-HT motor syndrome in normal rats at the dose of 1 uM/Kg; type: functional
Rattus norvegicus [14] = assay: Induction of clear-cut 5-HT motor syndrome in reserpine (5 mg/Kg, sc) pretreated rats at the dose of 1 uM/Kg; type: functional
[15] = target: T2, 5-hydroxytryptamine receptor 1A (Rattus norvegicus); assay: 5-HT (serotonin) turnover in rat hippocampus (p<0.01); type: functional, tissue-based
Procedure, shortened: (§3)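 Rats dosed sc (screening dose typically 32 µmol/kg, in 0.9% NaCl, 2 mL/kg); decapitated 5-10 min after the 30-min rating, […]. Hippocampus dissected and frozen. 5-HIAA/5-HT ratio measured by HPLC with electrochemical detection (+0.85 V) after perchloric acid homogenisation. Reported as percent of saline control, mean ± SEM, n = 4-6 per group; ANOVA with Tukey test.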

[16] = target: T2, 5-hydroxytryptamine receptor 1A (Rattus norvegicus); assay: Effect of 5-HT accumulation in rat hippocampus at the dose of 32 umol/kg (p<0.01); type: functional, tissue-based
Procedure, shortened: (§4)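 Test compound given sc in 0.9% NaCl. NSD 1015 (287 µmol/kg sc) given 30 min later to inhibit aromatic L-amino acid decarboxylase; rats decapitated after a further 30 min. Hippocampus and striatum stored at -40 °C for up to 1 week. Perchloric acid homogenates with α-methyl-5-hydroxytryptophan internal standard; 5-HTP and DOPA measured by HPLC-EC. Percent of control, means ± SEM; ANOVA with Tukey test.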

[17] = target: T3, Dopamine receptor (Rattus norvegicus); assay: Effect of accumulation of DOPA in rat striatum at the dose of 32 umol/kg; type: functional, tissue-based; procedure, shortened: as §4
[18] = target: T2, 5-hydroxytryptamine receptor 1A (Rattus norvegicus); assay: Antagonistic effect on 5-HT syndrome or behavior of rat induced by (R)-1 at the dose of 32 and 1.0 umol/kg of compound (R)-1; type: functional
Procedure, shortened: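 Compound (32 µmol/kg sc) or saline injected 10 min before (R)-8-OH-DPAT (1.0 µmol/kg sc). Flat body posture, forepaw treading and hindlimb abduction scored during 30 min of observation. Results as number of rats showing the behaviour out of number tested; Fisher's exact probability test.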

Rattus norvegicus [19] = assay: Antagonistic effect on body temperature of rat induced by (R)-1 at the dose of 32 and 1.0 umol/kg of compound (R)-1; type: functional
Procedure, shortened: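 Compound (32 µmol/kg sc) or saline injected 10 min before (R)-8-OH-DPAT (1.0 µmol/kg sc). Colonic temperature taken before injection and 30 min later; result is the change from the preinjection value. One-way ANOVA with Tukey HSD test.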

Rattus norvegicus [20] = assay: Induction of clear-cut 5-HT motor syndrome in normal rats at the dose of 32 umol/kg; type: functional
[21] = target: T2, 5-hydroxytryptamine receptor 1A (Rattus norvegicus); assay: 5-HT (serotonin) turnover in rat hippocampus (p<0.05); type: functional, tissue-based; procedure, shortened: as §3
Rattus norvegicus [22] = assay: Induction of clear-cut 5-HT motor syndrome in normal rats at the dose of 32 uM/Kg; type: functional
Rattus norvegicus [23] = assay: Induction of clear-cut 5-HT motor syndrome in reserpine (5 mg/kg, sc) pretreated rats at the dose of 10 micro mol/kg; type: functional

Compound	Ki [1] [nM]	No. of rats [5]	Behavioral effect [6]	Turnover [8]	Temperature (Rattus norvegicus [11])	Turnover [12]	other results
CCCN(CCC)[C@H]1CCc2cccc(C#N)c2C1	37	–	–	–	–	–	Behavioral effect [2]: 4
CCCN(CCC)[C@H]1CCc2ccccc2C1	–	5	0	104	–	–	Behavioral effect [3]: 5; Temperature (Rattus norvegicus [4]): -1.6; Turnover (Rattus norvegicus [7]): 62
CCCN(CCC)[C@@H]1CCc2cccc(C(=O)OC)c2C1	–	0	–	63	-2.3	90	Behavioral effect (Rattus norvegicus [9]): 4; Behavioral effect (Rattus norvegicus [10]): 4
CCCN(CCC)[C@@H]1CCc2cccc(C(C)=O)c2C1	–	0	–	68	-2.8	106	Behavioral effect (Rattus norvegicus [13]): 4; Behavioral effect (Rattus norvegicus [14]): 4
CCCN(CCC)C1CCc2cccc(C)c2C1 (racemic)	42	–	–	–	–	–	–
CCCN(CCC)[C@H]1CCc2cccc(C(C)=O)c2C1	–	0	–	71	-2.1	111	Behavioral effect (Rattus norvegicus [13]): 4; Behavioral effect (Rattus norvegicus [14]): 4
CCCCC(=O)c1cccc2c1CC(N(CCC)CCC)CC2 (racemic)	19	–	–	–	–	–	Behavioral effect [2]: 4
C#Cc1cccc2c1C[C@@H](N(CCC)CCC)CC2	16	0	4	–	–	82	Turnover [15]: 66; Behavioral effect [3]: 4; Accumulation [16]: 31; Temperature (Rattus norvegicus [4]): -2.8; Accumulation [17]: 95
CCCN(CCC)[C@@H]1CCc2cccc(C#N)c2C1	19	–	–	–	–	–	Behavioral effect (Rattus norvegicus [9]): 3
CCCN(CCC)[C@H]1CCc2cccc(OS(=O)(=O)C(F)(F)F)c2C1	–	1	–	84	0.5	104	Effect [18]: 4; Temperature (Rattus norvegicus [19]): -3.18; Behavioral effect (Rattus norvegicus [20]): 0
CCCN(CCC)C1CCc2cccc(C(C)=O)c2C1 (racemic)	0.9	–	–	–	–	–	Behavioral effect (Rattus norvegicus [14]): 4
CCCN(CCC)[C@@H]1CCc2cccc(-c3ccccc3)c2C1	–	3	0	98	–	85	Behavioral effect [3]: 0; Effect [18]: 4; Temperature (Rattus norvegicus [4]): 0.3; Temperature (Rattus norvegicus [19]): -3.68
CCCN(CCC)C1CCc2cccc(OS(=O)(=O)C(F)(F)F)c2C1 (racemic)	–	–	0	–	–	–	–
CCCN(CCC)C1CCc2cccc(C(=O)c3ccccc3)c2C1 (racemic)	2.8	–	–	–	–	–	–
CCCN(CCC)[C@H]1CCc2cccc(-c3ccccc3)c2C1	–	4	0	98	0.6	99	Behavioral effect [3]: 0; Effect [18]: 4; Temperature (Rattus norvegicus [19]): -2.58
CCCN(CCC)[C@@H]1CCc2ccccc2C1	–	4	4	–	–	–	Turnover [15]: 51; Temperature (Rattus norvegicus [4]): -1.4; Behavioral effect (Rattus norvegicus [20]): 4; Turnover (Rattus norvegicus [7]): 77
CCCN(CCC)[C@H]1CCc2cccc(C)c2C1	–	0	0	79	–	80	Behavioral effect [3]: 4; Accumulation [16]: 64; Temperature (Rattus norvegicus [4]): -2.3; Accumulation [17]: 119
CCCN(CCC)C1CCc2cccc(C(N)=O)c2C1 (racemic)	6	–	–	–	–	–	Behavioral effect [2]: 4
CCCN(CCC)[C@H]1CCc2cccc(OC)c2C1	–	0	–	–	-1.5	79	Behavioral effect [3]: 4; Turnover [21]: 80
CCCN(CCC)[C@@H]1CCc2cccc(C(=O)c3ccccc3)c2C1	4.6	0	–	74	-3.3	122	Behavioral effect (Rattus norvegicus [22]): 4; Accumulation [16]: 56; Accumulation [17]: 69; Behavioral effect [2]: 4
CCCN(CCC)[C@H]1CCc2cccc(C(=O)OC)c2C1	–	0	–	59	-2.5	98	Behavioral effect (Rattus norvegicus [9]): 4; Behavioral effect (Rattus norvegicus [10]): 4
CCCN(CCC)C1CCc2cccc(C#N)c2C1 (racemic)	26	–	–	–	–	–	Behavioral effect [2]: 3
CCCN(CCC)[C@H]1CCc2cccc(CO)c2C1	130	0	0	–	-2.2	121	Behavioral effect [3]: 4; Accumulation [16]: 58; Accumulation [17]: 101; Turnover [21]: 75
CCCN(CCC)C1CCc2cccc(-c3ccccc3)c2C1 (racemic)	12	–	0	–	–	–	–
C#Cc1cccc2c1CC(N(CCC)CCC)CC2 (racemic)	4	–	–	–	–	–	Behavioral effect (Rattus norvegicus [23]): 1
